An excerpt weighted towards active compounds, which were near 2.4% of everything screened.
SENP1 inh: human SENP1 catalytic domain inhibitors, primary screen, biochemical, FRET, uHTS | Sentrin-specific protease 1 (Homo sapiens), Q9P0U3 | recombinant SENP1 catalytic domain, CyPet-SUMO1-YPet FRET cleavage | inhibition, % at 10 µM | hit rate 0.21% among 360,000 | AID 624204, 2012;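 active means inhibition at least 30% at 10 µM, raw YFP signal under a set limit, fluorescence ratio 0.5 to 1.5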
Target sequence (Q9P0U3 419-644 limits assumed): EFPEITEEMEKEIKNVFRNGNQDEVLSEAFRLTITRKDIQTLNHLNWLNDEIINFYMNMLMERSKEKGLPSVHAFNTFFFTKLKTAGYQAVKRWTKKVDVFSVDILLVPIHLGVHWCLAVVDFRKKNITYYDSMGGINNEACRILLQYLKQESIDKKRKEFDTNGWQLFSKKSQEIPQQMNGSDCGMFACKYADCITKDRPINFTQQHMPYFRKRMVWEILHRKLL
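Material: hSENP1 catalytic domain, recombinant; medium: Tris pH 8 with BME, BSA, NP40 and catalase; compound: single concentration of 10 µM compound, 0.5% DMSO final; technique: FRET read of cyan and yellow fluorescence; timing: 50 min enzyme reaction, room temperature, light-protected; reagent: SFCypet-SUMO1-SFYpet substrate at 25 nM; control set: no-enzyme low, enzyme-DMSO high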
DAGLB inh: DAGLB lipase inhibitors, primary screen, biochemical, fluorescence, HTS. HEK293T DAGLB membrane lysate, EnzChek fluorogenic substrate. AID 504411, 2011. Diacylglycerol lipase-beta (Homo sapiens), Q8NCG7. inhibition, % at 5.17 µM. hit rate 0.059% among 340,000; in the data active means inhibition above about 34%
Myeloid diff MLP: induction of myeloid progenitor differentiation, primary screen, cell-based, flow cytometry, MLPCN library; hit rate 1% among 360,000; calls only at 10 µM; AID 624256, 2012; ER-HoxA9 myeloid progenitors, lysozyme-GFP differentiation;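 active means normalized GFP-positive differentiation at or above the plate's own cutoff, the solvent-only control mean plus 3 SD; inconclusive means no clear call, values can overlap the other calls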;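 further: cells exposed to compound for four days before flow analysis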
MT1-MMP act inh: blockers of MT1-MMP proenzyme processing, primary screen, HT1080 RFP-PRO-GFP cells, GFP/RFP fluorescence | GFP/RFP ratio fluorescence, overnight; percent of plate control window, DMSO zero | Matrix metalloproteinase-14 (Homo sapiens), P50281 | GFP/RFP ratio change, % at 20 µM | hit rate 0.061% among 360,000;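 active means GFP/RFP ratio change of at least 30% with cell ATP level not reduced by more than half and red fluorescence within 50% of control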
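Test system: HT1080 cells expressing an RFP-PRO-GFP fluorescent reporter construct / Compound dosing: single-point 20 µM compound, 1% DMSO / Schedule: cells overnight before dosing, compound overnight, 37 °C, 5% CO2 / Evaluation: GFP/RFP fluorescence ratio / Control set: DMSO and RFP-L50D-GFP cell wells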
NRP1-CendR mod: modulators of CendR peptide binding to NRP-1, primary screen, biochemical, fluorescence polarization, uHTS. FAM-RPARPAR peptide binding to NRP-1. inhibition, % at 25 µM. hit rate 0.85% among 360,000. AID 602438, 2012;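 active means inhibition or corrected inhibition above about 18%, plus a signal ratio from 0.5 to 1.5, limit read from the data, passing the limit was not always enough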
beta cell repl: inducers of MIN6 beta-cell proliferation, primary screen, ATP luminescence, uHTS; proliferation, % at 10 µM; MIN6 cells proliferation, ATPlite luminescence, 48 h; cells starved in 0.2% serum; 100% = growth in 10% serum; hit rate 0.29% among 330,000;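 active means compounds whose signal lies at least 3.5 SD above the mean of all wells on their plate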
MT1-MMP act val: MT1-MMP activation inhibitors, hit retest, confirmation, single concentration, fluorescence, HT1080 RFP-PRO-GFP cells; shares compounds with MT1-MMP act inh; inhibition, % at 20 µM; GFP and RFP fluorescence ratio, overnight; hit rate 10% among 200; AID 652235, 2013;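 active means inhibition of at least 50% in the primary cell screen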
Hits are given with their value; 0 = inactive; ? = inconclusive; - = no result given.

SMILES	SENP1 inh	DAGLB inh	Myeloid diff MLP	MT1-MMP act inh	NRP1-CendR mod	beta cell repl	MT1-MMP act val
Cc1cccc(NC2=C/C(=N/S(=O)(=O)c3cccs3)c3ccccc3C2=O)c1	0	0	-	0	0	-	-
Cc1cc(Cl)ccc1OCC(=O)N/N=C/c1ccncc1	0	0	0	0	0	0	-
Cc1[nH]n(-c2ccccc2)c(=O)c1N=Nc1nccs1	0	0	0	32.4	0	0	0
Cc1ccccc1OCCSc1nnc(-c2cccnc2)n1N	0	0	0	0	0	0	-
O=S(=O)(O)c1cc(O)c(N=Nc2ccc(O)cc2O)c2ccccc12	0	0	0	64.4	0	-	50.1
CCOC(=O)C1=C(C)N=c2s/c(=C\c3ccc(OC(C)=O)c(OCC)c3)c(=O)n2C1/C=C/c1ccccc1 (stereo unspecified)	0	0	0	42.2	0	0	0
Cc1cc2cc(CNC(=S)NCc3ccccc3)ccc2n1C	0	0	0	46	22	0	0
COC(=O)C[C@H]1C=C[C@H](NC(=O)Nc2ccccc2)[C@@H](CO)O1	0	-	0	0	0	-	-
Cc1c(NC(=O)c2ccc(NS(=O)(=O)c3ccccc3)cc2)c(=O)n(-c2ccccc2)n1C	0	0	0	0	0	0	-
CCCCCOC(=O)CC(C(=O)OCCCCC)N1CCCCC1 (stereo unspecified)	0	0	0	0	0	0	-
O=C(O)c1ccc(N2C(=O)/C(=C/C=C/c3ccccc3)SC2=S)cc1	0	0	0	0	0	0	-
CCCCC(=O)NCc1ccc2c(c1)cc(C)n2C	0	0	0	47	0	0	0
CN1C2=CC=CC=CC2=[N+](C)C12C=CC(=[N+]([O-])[O-])C=C2[N+](=O)[O-] (stereo unspecified)	0	0	0	38.9	0	0	0
O=C(NCCCn1ccnc1)c1cccnc1	0	0	0	32	0	0	0
Cc1cc(C)c(S(=O)(=O)Nc2ccccn2)c(C)c1	0	0	0	0	0	0	-
COc1ccccc1NC(=S)NCc1ccc2c(c1)cc(C)n2C	0	0	0	41	0	0	0
CC1CCN(C(=O)c2ccc3c(c2NCCO)C(=O)c2ccccc2C3=O)CC1	0	0	0	30.6	0	0	0
